Measurements reported in ChEMBL document CHEMBL1135765, “Synthesis of 3' '-substituted TSAO derivatives with anti-HIV-1 and anti-HIV-2 activity through an efficient palladium-catalyzed cross-coupling approach” (J Med Chem, 2002).
pEC50: −log10 of the molar value.

Columns and labels:
MT4 = experiment: Cytotoxic concentration required to inhibit MT-4 cell proliferation by 50%; assay type: functional; settings: Homo sapiens
In short: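 Mock-infected MT-4 cells (3 × 10⁵/mL) incubated with compound dilutions; CC₅₀ is the concentration that reduces the number of viable MT-4 cells by 50%.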

[1] = Effective concentration required to inhibit HIV-1 induced cytopathicity in MT-4 cell culture by 50%.; settings: mt4
[2] = system: Human immunodeficiency virus 2; experiment: Effective concentration required to inhibit HIV-2 induced cytopathicity in MT-4 cell culture by 50%.; assay type: functional, organism-based; settings: Human immunodeficiency virus 2, MT4
In short: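 MT-4 cells at 3 × 10⁵/mL infected with HIV-1 or HIV-2 at ~100 CCID₅₀ per mL, mixed 1:1 with compound dilutions. Cytopathicity read by trypan blue dye exclusion after 5 days. EC₅₀ is the concentration giving 50% protection against the virus-induced loss of cell viability.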

[3] = system: Human immunodeficiency virus 2; experiment: Effective concentration required to inhibit HIV-2 induced cytopathicity in CEM cell culture by 50%.; assay type: functional, organism-based; settings: Human immunodeficiency virus 2, CCRF-CEM
In short: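 CEM cells at 4 × 10⁵/mL infected with HIV-1 or HIV-2 at ~100 CCID₅₀ per mL, mixed 1:1 with compound dilutions. Giant cell formation scored microscopically after 4 days. EC₅₀ is the concentration inhibiting virus-induced cytopathicity by 50%.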

CCRF-CEM = experiment: Cytostatic concentration required to inhibit CEM cell proliferation by 50%; assay type: functional; settings: Homo sapiens
In short: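 CEM cells (4 × 10⁵/mL) exposed to compound dilutions without virus; CC₅₀ is the concentration that inhibits CEM cell proliferation by 50%.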

Structure (SMILES) | CC50 (MT4) [µM] | pEC50 [1] | pEC50 [2] | pEC50 [3] | CC50 (CCRF-CEM) [µM]
Cc1cn([C@@H]2O[C@H](CO[Si](C)(C)C(C)(C)C)C3(OS(=O)(=O)C=C3N)[C@H]2O[Si](C)(C)C(C)(C)C)c(=O)[nH]c1=O (stereo partly specified) | 12 | 7.22 | < 5.00 | < 5.00 | –
Cc1cn([C@@H]2O[C@H](CO[Si](C)(C)C(C)(C)C)[C@@]3(OS(=O)(=O)C=C3N)[C@H]2O[Si](C)(C)C(C)(C)C)c(=O)n(C)c1=O | 230 | – | < 3.60 | < 3.60 | –
Cc1cn([C@@H]2O[C@H](CO[Si](C)(C)C(C)(C)C)[C@@]3(OS(=O)(=O)C(I)=C3N)[C@H]2O[Si](C)(C)C(C)(C)C)c(=O)[nH]c1=O | 4.3 | – | < 5.70 | < 5.70 | 4
Cc1cn([C@@H]2O[C@H](CO[Si](C)(C)C(C)(C)C)[C@@]3(OS(=O)(=O)C(CC(N)=O)=C3NCC(N)=O)[C@H]2O[Si](C)(C)C(C)(C)C)c(=O)n(C)c1=O | 3.2 | – | < 5.70 | < 5.70 | 3.9
Cc1cn([C@@H]2O[C@H](CO[Si](C)(C)C(C)(C)C)[C@@]3(OS(=O)(=O)C(/C=C/CO)=C3N)[C@H]2O[Si](C)(C)C(C)(C)C)c(=O)n(C)c1=O | 13 | – | < 5.00 | 5.24 | 18
C=CC1=C(N)[C@@]2(OS1(=O)=O)[C@@H](CO)O[C@@H](n1cc(C)c(=O)[nH]c1=O)[C@@H]2O[Si](C)(C)C(C)(C)C | 47 | – | < 4.30 | < 4.30 | 76
Cc1cn([C@@H]2O[C@H](CO[Si](C)(C)C(C)(C)C)[C@@]3(OS(=O)(=O)C(Cl)=C3N)[C@H]2O[Si](C)(C)C(C)(C)C)c(=O)[nH]c1=O | 5.4 | – | < 5.00 | < 5.00 | 7
Cc1cn([C@@H]2O[C@H](CO[Si](C)(C)C(C)(C)C)[C@@]3(OS(=O)(=O)C(Br)=C3N)[C@H]2O[Si](C)(C)C(C)(C)C)c(=O)[nH]c1=O | 18 | – | < 5.00 | < 5.00 | 17
Cc1cn([C@@H]2O[C@H](CO[Si](C)(C)C(C)(C)C)[C@@]3(OS(=O)(=O)C(c4ccccc4)=C3N)[C@H]2O[Si](C)(C)C(C)(C)C)c(=O)[nH]c1=O | 55 | – | < 4.30 | < 5.70 | 37
CC#CC1=C(N)[C@@]2(OS1(=O)=O)[C@@H](CO[Si](C)(C)C(C)(C)C)O[C@@H](n1cc(C)c(=O)n(C)c1=O)[C@@H]2O[Si](C)(C)C(C)(C)C | 3.3 | – | < 5.70 | < 5.70 | 5
Cc1cn([C@@H]2O[C@H](CO[Si](C)(C)C(C)(C)C)[C@@]3(OS(=O)(=O)C(c4ccccc4)=C3N)[C@H]2O[Si](C)(C)C(C)(C)C)c(=O)n(C)c1=O | 24 | – | < 4.30 | – | 65
Cc1cn([C@@H]2O[C@H](CO[Si](C)(C)C(C)(C)C)[C@@]3(OS(=O)(=O)C(c4ccsc4)=C3N)[C@H]2O[Si](C)(C)C(C)(C)C)c(=O)n(C)c1=O | 3.9 | – | < 5.70 | < 5.70 | 33
C=CCC1=C(N)[C@@]2(OS1(=O)=O)[C@@H](CO[Si](C)(C)C(C)(C)C)O[C@@H](n1cc(C)c(=O)n(C)c1=O)[C@@H]2O[Si](C)(C)C(C)(C)C | 82 | – | < 4.30 | < 4.30 | 45
CNC1=C(C)S(=O)(=O)O[C@@]12[C@@H](CO[Si](C)(C)C(C)(C)C)O[C@@H](n1cc(C)c(=O)n(C)c1=O)[C@@H]2O[Si](C)(C)C(C)(C)C | > 250 | – | < 3.60 | < 3.60 | 234
CC1=C(N)[C@@]2(OS1(=O)=O)[C@@H](CO[Si](C)(C)C(C)(C)C)O[C@@H](n1cc(C)c(=O)n(C)c1=O)[C@@H]2O[Si](C)(C)C(C)(C)C | > 250 | – | < 3.60 | < 4.30 | 10
C=CCNC1=CS(=O)(=O)O[C@@]12[C@@H](CO[Si](C)(C)C(C)(C)C)O[C@@H](n1cc(C)c(=O)n(C)c1=O)[C@@H]2O[Si](C)(C)C(C)(C)C | 25 | – | < 4.30 | < 4.30 | 126
COC(=O)/C=C/C1=C(N)[C@@]2(OS1(=O)=O)[C@@H](CO[Si](C)(C)C(C)(C)C)O[C@@H](n1cc(C)c(=O)n(C)c1=O)[C@@H]2O[Si](C)(C)C(C)(C)C | 55 | – | < 5.00 | < 5.70 | 37
C=CC1=C(N)[C@@]2(OS1(=O)=O)[C@@H](CO[Si](C)(C)C(C)(C)C)O[C@@H](n1cc(C)c(=O)[nH]c1=O)[C@@H]2O[Si](C)(C)C(C)(C)C | 24 | – | 5.48 | 5.40 | 36
CCOC(=O)/C=C/C1=C(N)[C@@]2(OS1(=O)=O)[C@@H](CO[Si](C)(C)C(C)(C)C)O[C@@H](n1cc(C)c(=O)[nH]c1=O)[C@@H]2O[Si](C)(C)C(C)(C)C | 40 | – | < 4.30 | < 5.00 | 174
COC(=O)/C=C/C1=C(N)[C@@]2(OS1(=O)=O)[C@@H](CO[Si](C)(C)C(C)(C)C)O[C@@H](n1cc(C)c(=O)[nH]c1=O)[C@@H]2O[Si](C)(C)C(C)(C)C | 29 | – | 5.00 | 5.14 | 39
Cc1cn([C@@H]2O[C@H](CO[Si](C)(C)C(C)(C)C)[C@@]3(OS(=O)(=O)C(I)=C3N)[C@H]2O[Si](C)(C)C(C)(C)C)c(=O)n(C)c1=O | 3.9 | – | < 5.00 | < 5.70 | 5.6
Cc1cn([C@@H]2O[C@H](CO[Si](C)(C)C(C)(C)C)[C@@]3(OS(=O)(=O)C(/C=C/CO)=C3N)[C@H]2O[Si](C)(C)C(C)(C)C)c(=O)[nH]c1=O | 17 | – | 5.27 | 5.92 | 18
